# The list is not random: actives were taken first. Their share in the collection is about 3%.
# V-ATPase pHluor: alters yeast V-ATPase proton transport; S. cerevisiae, pHLuorin cytosolic pH fluorescence; response, % at 10 µM; 350,000 tested, 0.37% active; in the data active = response mostly above about 7.3%, no sharp cut-off; inactive = mostly below about 5.4%; also: actives read high
# NRP1-CendR mod: NRP-1/CendR interaction modulation; O14786; FAM-RPARPAR peptide binding to NRP-1, fluorescence polarization; inhibition, % at 25 µM; 360,000 tested, 0.85% active; AID 602438;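 active = inhibition or corrected inhibition above about 18%, plus a signal ratio from 0.5 to 1.5, limit read from the data, passing the limit was not always enough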
# Target sequence (O14786 whole entry, looked up): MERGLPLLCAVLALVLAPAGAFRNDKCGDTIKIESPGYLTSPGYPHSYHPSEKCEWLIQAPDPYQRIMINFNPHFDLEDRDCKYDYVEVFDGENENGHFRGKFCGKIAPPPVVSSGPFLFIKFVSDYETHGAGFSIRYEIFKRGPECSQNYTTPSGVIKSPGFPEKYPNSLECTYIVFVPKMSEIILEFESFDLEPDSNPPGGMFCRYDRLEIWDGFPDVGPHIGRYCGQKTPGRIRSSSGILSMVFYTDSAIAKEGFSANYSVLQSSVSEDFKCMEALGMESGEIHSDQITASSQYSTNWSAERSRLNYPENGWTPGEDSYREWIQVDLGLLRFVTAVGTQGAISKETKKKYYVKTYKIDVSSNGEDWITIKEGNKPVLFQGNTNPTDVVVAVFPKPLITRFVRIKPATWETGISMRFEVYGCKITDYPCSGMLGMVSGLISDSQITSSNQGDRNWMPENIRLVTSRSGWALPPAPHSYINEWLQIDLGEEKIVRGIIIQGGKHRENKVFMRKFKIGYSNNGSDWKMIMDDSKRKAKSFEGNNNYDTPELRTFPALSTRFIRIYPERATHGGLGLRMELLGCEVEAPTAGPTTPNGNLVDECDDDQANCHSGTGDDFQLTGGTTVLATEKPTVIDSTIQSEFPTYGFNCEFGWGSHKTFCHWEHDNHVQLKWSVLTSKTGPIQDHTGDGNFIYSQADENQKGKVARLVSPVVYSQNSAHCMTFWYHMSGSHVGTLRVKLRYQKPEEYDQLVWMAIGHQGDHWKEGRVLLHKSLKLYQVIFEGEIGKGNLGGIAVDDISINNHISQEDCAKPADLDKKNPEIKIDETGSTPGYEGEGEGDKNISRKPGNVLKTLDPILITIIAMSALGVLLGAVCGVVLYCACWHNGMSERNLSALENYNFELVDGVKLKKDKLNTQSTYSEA
# HIF activator: HIF pathway transcriptional activation; AID 1910; activation, % at 7.5 µM (by protocol); 300,000 tested, 0.32% active; U2OS HRE-luciferase reporter, luminescence; normalized: DMSO 0%, desferrioxamine 100%;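 active = mean activation of at least 10% of the iron chelator positive control signal, with at least half of replicates also reaching 10%; inconclusive = mean and replicate majority disagree about reaching 10%; inactive = mean and most replicates under 10%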
# AI-2 QS mod: Vibrio harveyi AI-2 quorum sensing modulation; Vibrio harveyi JMH597 AI-2 luminescence/OD600 ratio, 9 h; stronger effect = lower value; strain lacks LuxN and CqsS sensors; 0 = neutral-control median; activity change, % at 7.5 µM; 300,000 tested, 0.4% active; AID 2094; in the data active = activity change below about -75%, passing the limit was not always enough; inconclusive = no clear call, values can overlap the other calls;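 also: luminescence divided by OD600 gain over 9 h not by final OD600 alone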
# Yeast superoxide: yeast age-related superoxide inhibition as caloric restriction mimetic | 330,000 tested, 0.18% active | S. cerevisiae aged cells, superoxide DHE fluorescence; stronger effect = lower value | superoxide response (% of plate mean), % at 10 µM;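 active = superoxide response under a set limit, about three screen SD below normal, cut at about 65% in these data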;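 also: yeast aged for seven days with compound at 30 °C before DHE staining; 100% = average MFI of all compound-treated wells on the plate with controls excluded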
# T cruzi inh: blocks replication of Trypanosoma cruzi; inhibition, % (concentration not given with the values); AID 1885; 300,000 tested, 1.4% active; T. cruzi beta-gal in NIH3T3, luminescence, 90 h;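 active = mean inhibition across valid replicates above about 55%, limit read from the data; inconclusive = mean below that limit but half or more replicates reach it; inactive = mean below it, under half of replicates reach it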;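 also: signal also drops with host cell toxicity which is not excluded here; 0% = plate median of DMSO wells and 100% = zero luminescence signal; higher percent means less beta-gal luminescence so fewer parasites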
#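 assay system = mouse NIH/3T3 fibroblasts infected with β-gal-expressing T. cruzi Tulahuen C4 | input = 5,000 NIH/3T3 host cells per well | buffer or medium = DMEM plus 2% FBS | timing = 3 h host attachment, then at least 90 h co-culture | measured by = GalScreen luminescence, 60 min | evaluation = luminescence reflecting intracellular parasite burden, expressed as percent inhibition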
# Starred values were filed as active, the others as inactive; ? = inconclusive; · = not tested or not shown.
SMILES,V-ATPase pHluor,NRP1-CendR mod,HIF activator,AI-2 QS mod,Yeast superoxide,T cruzi inh
N#CC(=C(O)c1ccc(S(=O)(=O)N(CCCl)CCCl)cc1)c1nc2ccccc2[nH]1,-27,8,·,·,·,·
CN(C)c1ccc(/C=C/C=C/c2sc3ccccc3[n+]2C)cc1,-3,-9,0,26,88,71*
O=[N+]([O-])c1ccc(NC2CCN(Cc3ccccc3)CC2)c2ccncc12,2,0,0,12,103,60*
COc1ccc(N2C(=O)NC(=O)/C(=C\c3ccc([N+](=O)[O-])s3)C2=O)cc1,102*,-19,0,?,94,60*
O=C1NC(=S)N(c2ccccc2)C(=O)/C1=C/c1ccco1,7.6*,-111,1,16,107,-8
Cc1cc(Cl)ccc1OCC(=O)N1CCN(C)CC1,-2,23*,0,14,93,0
COc1ccccc1N1C(=O)NC(=O)/C(=C/c2ccc([N+](=O)[O-])s2)C1=O,125*,·,-1,56,98,22
COC(=O)C1=C(c2ccc(S(C)(=O)=O)cc2)C[C@@H]2CC[C@H]1N2C(=O)N1CCCC1,-3,10,0,-7,98,-18
CC[n+]1c(/C=C/C=C/c2ccc(N(C)C)cc2)sc2ccccc21,0,-26,0,?,98,52
Cc1ccc(-c2nc3ccccc3c(=O)n2-c2ccncc2)cc1,-3,11,0,17,102,6
CN(C)[C@@H]1C(=O)C(C(N)=O)=C(O)[C@@]2(O)C(=O)C3=C(O)c4c(O)ccc(Cl)c4[C@@](C)(O)[C@H]3C[C@@H]12,-2,-12,0,-111*,98,0
Cc1nc2cc([N+](=O)[O-])ccc2c(=O)n1-c1ccccc1[N+](=O)[O-],-2,-5,0,36,81,59*
O=P(O)(O)COc1ccccc1O,1,-5,0,10,103,-1
O=C(NC1CCCCC1)Oc1cc2oc(=O)sc2cc1Cl,0,4,0,-35,100,-34
O=C(CNS(=O)(=O)c1ccc(Br)s1)N1CCC2(CC1)OCCO2,-2,-11,0,15,95,-2
COC(=O)C1C(O)C(C)C(O)C(C)/C=C\C=C(/C)C(=O)Nc2c(C)c(OC(C)=O)c3c(c2O)C(=O)C(C)=C2OCOC(=C23)/C(C)=C/C(C)(O)C(O)C(C)C1O (stereo not drawn),-1,-4,-2,-150*,110,-15
CC(=O)OC1CC[C@]2(C#N)[C@H]3CC[C@]4(C)[C@H](C5C=CC(=O)O5)CCC4(O)C3CCC2(O)C1 (stereo partly drawn),3,22*,-1,11,98,-4
CN1CCN(C(=O)COc2ccc(S(=O)(=O)N(C)Cc3ccccc3)cc2)CC1,2,6,0,1,116,61*
CC(OC(=O)c1cn(C)c2ccccc12)C(=O)N(C)c1ccccc1 (stereo not drawn),0,4,·,·,·,·
COc1cccc(N2C(=O)NC(=O)/C(=C/c3ccc([N+](=O)[O-])s3)C2=O)c1,111*,-26,-1,6,111,41
CN1CC(Br)C(=O)NC1=O (stereo not drawn),1,5,·,·,·,·
COc1cc(/C=C(/C)[N+](=O)[O-])ccc1OCc1ccccc1Cl,-3,-3,-3,27,103,61*
Cc1cc(Cl)ccc1OCC(=O)O,3,-12,0,37,113,-6
COc1ccc(N2C(=O)NC(=O)/C(=C/c3ccc([N+](=O)[O-])s3)C2=O)cc1,101*,4,1,?,102,32
COc1cc(C=C2C(=O)NC(=O)NC2=O)ccc1OCc1ccc([N+](=O)[O-])cc1,4,-5,·,·,·,·
SMILES,V-ATPase pHluor,NRP1-CendR mod,HIF activator,AI-2 QS mod,Yeast superoxide,T cruzi inh
COc1c(O)cc2c(c1OC)-c1ccc(OC)c(=O)cc1C(NC(C)=O)CC2 (stereo not drawn),-2,14,·,·,·,·
CN1CCN(C(=O)COc2ccc(N(C)S(=O)(=O)c3ccc(F)cc3)cc2)CC1,0,-9,0,22,94,79*
CCOc1ccc(N2C(=O)NC(=O)/C(=C\c3cc(OC)c(OC)cc3[N+](=O)[O-])C2=O)cc1,0,0,0,12,87,-11
Cc1nc2c(-c3ccccc3)c(C)nn2c(C)c1CCC(=O)N1CCC2(CC1)OCCO2,3,-4,0,26,110,4
COc1ccc(NS(=O)(=O)c2ccc(OCC(=O)N3CCN(C)CC3)cc2)cc1Cl,-3,-16,0,17,87,58*
Cc1cc(NC(=O)CCl)nn1C,-2,2,-1,24,88,-12
Nc1ncnc2c1ccn2[C@@H]1O[C@H](CO)[C@@H](O)[C@H]1O,0,6,-3,16,81,86*
CC1C(=O)OC2CCN3CC4OC4(COC(=O)C(C)(O)C1(C)O)C23 (stereo not drawn),-3,26*,·,·,·,·
O=C(CN1CCOCC1)c1cccc2ccccc12,0,19,0,28,107,2
CC1NC(=O)NC(=O)C1Br (stereo not drawn),-2,36*,·,·,·,·
CC(C)(C)C(O)C(Oc1ccc(Cl)cc1)n1cncn1 (stereo not drawn),-8,-5,0,18,140,60*
COc1cccc(N2C(=O)NC(=O)/C(=C/c3ccc4c(c3)Cc3ccccc3-4)C2=O)c1,-2,-12,0,28,90,-17
CCN1CCN(Cc2ccc(OC(F)(F)F)cc2)CC1,2,-3,1,7,99,41
Cc1ccc(-c2nc3ccc(Cl)cc3n2OC(=O)N(C)C)cc1,1,-1,4,31,112,4
CCCNS(=O)(=O)c1ccc(OCC(=O)N2CCN(C)CC2)cc1,-3,17,0,-31,91,34
Cc1c(C(=O)c2cccc3ccccc23)c2cccc3c2n1[C@H](CN1CCOCC1)CO3,5,2,0,20,117,72*
O=c1c2ccccc2nc(-c2ccc(-c3ccccc3)cc2)n1-c1ccncc1,-1,3,1,32,119,84*
Cc1cc(C(=O)N2CCC3(CC2)OCCO3)no1,0,8,0,12,78,-13
O=c1[nH]c(=O)n(Cc2ccco2)c(O)c1C=NCCN1CCNCC1,1,15,-1,21,105,-6
COc1ccc(-n2nnnc2C(c2ccnc3ccccc23)N2CCC3(CC2)C(=O)NCN3c2ccccc2)cc1 (stereo not drawn),·,5,·,·,·,·
Cc1nc2c(c(C)nn2-c2ccccc2)c(C)c1CCC(=O)N1CCC2(CC1)OCCO2,-5,51*,0,7,91,-4
CCCCCCOc1ccc(CN2CCN(CC)CC2)cc1,-1,-3,0,3,85,65*

# From PubChem
